Assay outcomes: PubChem, several laboratories
Rpn11 block – inhibitors of human proteasome Rpn11; O00487; human 26S proteasome, Ub4-pepOG fluorescence polarization; 20S core pre-blocked with epoxomicin; inhibition, % at 20 µM; 360,000 tested, 0.59% active; AID 588493;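 active = inhibition at 20 µM, scaled to each plate's controls, above about 33%, limit read from the data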
Target sequence (O00487 whole entry, looked up): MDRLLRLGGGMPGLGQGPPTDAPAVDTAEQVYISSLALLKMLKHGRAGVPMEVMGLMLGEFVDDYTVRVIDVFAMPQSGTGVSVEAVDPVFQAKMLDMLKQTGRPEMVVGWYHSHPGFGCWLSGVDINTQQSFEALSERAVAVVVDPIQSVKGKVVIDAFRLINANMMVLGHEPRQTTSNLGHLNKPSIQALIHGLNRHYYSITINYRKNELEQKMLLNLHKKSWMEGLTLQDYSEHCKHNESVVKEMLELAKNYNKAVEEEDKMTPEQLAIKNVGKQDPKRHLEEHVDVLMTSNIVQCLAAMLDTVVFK
TPT1 inhibitor – C. albicans TPT1 enzyme inhibition | 300,000 tested, 0.81% active | AID 1962 | recombinant caTPT1, FP RNA substrate dephosphorylation | inhibition, % at 5 µM;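 active = inhibition above the mean of all tested compounds plus 3 SD, set per screening campaign, cut at about 24% in these data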;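 note: plate controls were DMSO alone for no effect and ferristatin control at 100 nM for full effect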
HNF4A DNA FP – change in binding of human HNF4 alpha to DNA; HNF4a-FITC DNA binding, fluorescence polarization, 1 h; activity change, % at 10 µM; 360,000 tested, 0.3% active; in the data active = activity change above about 30%, passing the limit was not always enough
CSN deneddyl inh – CSN deneddylation inhibition | Q92905 | Purified CSN, SCF-Nedd8-OG deneddylation, fluorescence polarization | inhibition, % at 12.5 µM | 360,000 tested, 0.38% active | AID 651999;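 active = pattern-corrected inhibition above about 35%, with an unprinted fluorescence ratio check between 0.5 and 1.5, limit read from the data, passing the limit was not always enough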;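 note: 0% = enzyme with substrate and 100% = substrate without enzyme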
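Schedule: reaction 90 min, room temperature / Assay system: HEK293T-derived human Csn5 enzyme / Input: Csn5 at 0.24 nM final / Measure: inhibition of Csn5 cleavage, % / Control set: substrate-only high control, full reaction low control / Technique: fluorescence polarization of the substrate / Buffer or medium: Tris/NaCl/DTT buffer, pH 7.5 / Reagent: SCFSkp2-Nedd8OG substrate at 10 nM final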
caTPT1 confirm – TPT1 (C. albicans) inhibition, confirmation | shares compounds with TPT1 inhibitor | recombinant caTPT1, fluorescence polarization, RNase T1 coupled | inhibition, % at 5 µM | 2,400 tested, 74% active;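 active = inhibition above the primary screen limit, the mean inhibition of all tested compounds plus 3 SD, cut at about 25% in these data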
RNase T1 counter – RNase T1 inhibition in TPT1 counter-screen | shares compounds with TPT1 inhibitor | inhibition, % at 5 µM | AID 2153 | 2,400 tested, 83% active | RNase T1 cleavage, fluorescence polarization, 1536-well;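 active = inhibition above the solvent-only control well mean plus 3 SD, limit set per screening run, cut at about 23% in these data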;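 note: plate controls were DMSO wells with enzyme for no effect and wells without RNase T1 for full effect; inhibitors block cleavage so intact labeled substrate keeps polarization high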
Target sequence (P00651 whole entry, looked up): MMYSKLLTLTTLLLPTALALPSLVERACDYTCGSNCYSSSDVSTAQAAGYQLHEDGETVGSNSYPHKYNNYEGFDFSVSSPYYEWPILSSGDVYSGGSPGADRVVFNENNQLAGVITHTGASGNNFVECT
Numbers without * were called inactive; nt = no result shown. Most compounds without a hit are left out; they make up all but 1.5% or so of the library.

SMILES	Rpn11 block	TPT1 inhibitor	HNF4A DNA FP	CSN deneddyl inh	caTPT1 confirm	RNase T1 counter
Cc1cc2c(c(=O)o1)C1(C(=O)N(CC(=O)O)c3ccccc31)C(C#N)=C(N)O2 (centres undefined)	8	37*	3	9	42*	49*
Cc1cc(C)cc(NC(=O)/C=C/c2ccc([N+](=O)[O-])s2)c1	-2	8	20	-10	nt	nt
COCCn1nnnc1C(c1ccc(OC)cc1)N1CCN(C(=O)c2ccco2)CC1 (centres undefined)	-7	-3	0	1	nt	nt
O=C(/C=C/c1ccco1)N1CCN(c2ncccn2)CC1	-10	-1	0	-6	nt	nt
C=CCN1C(=O)/C(=C/C=C2/N(CC)c3ccc(S(=O)(=O)N(C)C)cc3N2CC)SC1=S	nt	161*	-55	28	144*	138*
COc1ccc(OC)c(CN2C(=O)c3ccccc3C2c2nnnn2C2CCCC2)c1 (centres undefined)	nt	nt	-1	-3	nt	nt
NC(=Nc1ccc(Br)cc1)c1ccccc1	0	1	2	-2	nt	nt
O=C(Nc1nccs1)c1ccc(N2C(=O)C3CCCCC3C2=O)cc1 (centres undefined)	5	65*	-5	5	5	11
CCc1cccc(CC)c1NC(=S)N(CCN(C)C)C(C)c1cccnc1 (centres undefined)	2	-3	-3	1	nt	nt
Cn1ccnc1SCC(=O)c1cc2ccccc2o1	38	61*	15	5	29*	41*
O=C1Nc2cc(C(=O)N3CCN(c4ccccc4F)CC3)ccc2NC1CSCc1ccccc1F (centres undefined)	nt	134*	nt	nt	91*	99*
CCOC(=O)/C(C#N)=C\c1cc(C)n(-c2ccccc2)c1C	-18	1	4	0	nt	nt
COc1cc(/C=C2\C(=O)ON=C2c2ccccc2)cc(Br)c1O	17	43*	2	10	138*	139*
O=C(N/N=C/c1ccc2c(c1)OCO2)c1cc2ccccc2o1	-1	3	0	6	nt	nt
Cc1cc(C=C2C(=O)c3ccccc3C2=O)c(C)n1-c1ccccc1	-64	20	-35	6	nt	nt
CCO/C=C1/C(=O)N(C)C(=O)c2cc(OC)ccc21	3	39*	-2	-1	55*	66*
CCN(CC)C(=O)[C@H]1C[C@H](CC(=O)NCCCOC)C(=O)N2CCc3c([nH]c4cc(CCC(=O)N(C)C)ccc34)[C@]12C	4	nt	-1	0	nt	nt
COc1cc(C(=O)OCc2cccc(OC)c2OC)ccc1OCC(=O)N1CCOCC1	-3	nt	3	-1	nt	nt
CCCCn1nc(C(=O)NCC(c2cccs2)N2CCOCC2)c2ccccc2c1=O (centres undefined)	1	nt	1	-6	nt	nt
O=C(N/C=C/c1ccco1)OCc1ccccc1	36*	31*	14	3	19	31*
CCN1/C(=C/C=C/C=C/C=C/c2sc3ccccc3[n+]2CC)Sc2ccccc21	39	30*	60*	16	20	29*
CC(=O)Oc1ccc(C(=O)Nc2ccccc2C(=O)N2CCCC2)cc1	0	49*	1	0	4	8
O=C(CNC(=O)c1ccccc1F)NCCOc1ccccc1Cl	-2	4	1	-2	nt	nt
O=C(Nc1ccc2c(c1)OCO2)[C@@H]1[C@@H]2C(=O)N(C3CCCCC3)C(=O)[C@@H]2C2c3ccccc3C=CN21 (some centres undefined)	nt	62*	nt	nt	52*	63*
O=C(CCN1C(=O)c2cccc([N+](=O)[O-])c2C1=O)NC1CCCCCC1	-6	nt	6	1	nt	nt
SMILES	Rpn11 block	TPT1 inhibitor	HNF4A DNA FP	CSN deneddyl inh	caTPT1 confirm	RNase T1 counter
CC/C(C)=N\N=C\c1c(O)n(CC)c2cc(C3=NNC(=O)CC3)ccc12	18	51*	11	12	35*	47*
CCN(CC)c1ccc(N=Nc2ncn[nH]2)cc1	35	25*	23	7	24*	35*
COc1cccc(N2CCN(Cc3nc4ccccc4c(=O)[nH]3)CC2)c1	0	-3	-2	-1	nt	nt
O=C(NCC(c1ccccc1Cl)N1CCCC1)C1CCN(C(=O)Nc2ccccc2)CC1 (centres undefined)	1	nt	0	-3	nt	nt
N#CC1=C(N)SC(N)=C(C#N)C1Cc1ccccc1	nt	63*	114	51	50*	59*
CCCN1C(=O)/C(=C/C=C2\N(CC)c3ccccc3C2(C)C)SC1=S	nt	178*	-52	-31	138*	125*
